# Laboratory results published in the M2OR odorant receptor database.
# Target: OR1P1 (Homo sapiens) (UniProt Q8NH06)
# Settings: stereoisomer not certain
# Method in brief: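 Whether a receptor–molecule pair is responsive (active) rests on the original authors' judgment that its measured signal was statistically different from baseline. Pairs without that judgment are non-responsive (inactive). Sources used varied assay methods, commonly transient luciferase assays in mammalian cell lines.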
# 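Note: active if original authors judged signal statistically different from baseline.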
# Chain of OR1P1 (Homo sapiens) (Q8NH06 whole entry K185A): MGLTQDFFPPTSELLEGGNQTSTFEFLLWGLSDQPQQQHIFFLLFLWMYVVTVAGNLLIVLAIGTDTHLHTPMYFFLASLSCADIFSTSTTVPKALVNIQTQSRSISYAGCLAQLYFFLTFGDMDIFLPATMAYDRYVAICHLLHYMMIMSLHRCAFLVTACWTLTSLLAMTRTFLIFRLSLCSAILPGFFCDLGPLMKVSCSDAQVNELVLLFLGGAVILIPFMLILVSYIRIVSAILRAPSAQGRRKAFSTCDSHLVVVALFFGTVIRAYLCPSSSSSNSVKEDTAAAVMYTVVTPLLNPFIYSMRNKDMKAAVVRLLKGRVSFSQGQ
row,SMILES,odorant receptor agonist call
1,CC(=O)c1c(C)c([N+](=O)[O-])c(C(C)(C)C)c([N+](=O)[O-])c1C,inactive
2,CC1CCCCCCCCCCCCC(=O)C1 (configuration not stated),inactive
